From ChEMBL document CHEMBL1156239, “Synthesis, anticonvulsant and antimicrobial activities of some new 2-acetylnaphthalene derivatives” (Bioorg Med Chem, 2010)
Values after ≈ are worked out from the molar mass of the structure shown. Active and inactive are the calls of the source. The calls are words filed in the database; no cut-off is given here.

Columns and labels:
Rattus norvegicus [1] = assay: Anticonvulsant activity in Sprague-Dawley rat assessed as inhibition of maximal electroshock-induced seizures at 30 mg/kg, ip; assay type: functional, organism-based; parameters: dose 30 mg/kg
Staphylococcus aureus = assay: Antibacterial activity against Staphylococcus aureus ATCC 25923 after 24 hrs by broth microdilution method; assay type: functional; conditions: ATCC 25923, 24 h
How it was run: (§1)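 Broth microdilution in Mueller Hinton broth; compound stocks in DMSO, diluted into test medium. Plates incubated at 35 °C and read visually after 24 h. MIC taken as lowest concentration preventing visible growth. Ampicillin reference.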

Enterococcus faecalis = assay: Antibacterial activity against Enterococcus faecalis ATCC 29212 after 24 hrs by broth microdilution method; assay type: functional; conditions: ATCC 29212, 24 h; how it was run: as §1
Escherichia coli = assay: Antibacterial activity against Escherichia coli ATCC 25922 after 24 hrs by broth microdilution method; assay type: functional; conditions: ATCC 25922, 24 h; how it was run: as §1
Pseudomonas aeruginosa = assay: Antibacterial activity against Pseudomonas aeruginosa ATCC 27853 after 24 hrs by broth microdilution method; assay type: functional; conditions: ATCC 27853, 24 h; how it was run: as §1
Pichia kudriavzevii = assay: Antifungal activity against Candida krusei ATCC 6258 after 48 hrs by broth microdilution method; assay type: functional; conditions: ATCC 6258, 48 h
Candida parapsilosis = assay: Antifungal activity against Candida parapsilosis ATCC 22019 after 48 hrs by broth microdilution method; assay type: functional; conditions: Lodderomyces parapsilosis, ATCC 22019, 48 h
Mus musculus [2] = assay: Anticonvulsant activity in CF1 mouse assessed as inhibition of maximal electroshock-induced seizures at 30 mg/kg, ip after 0.5 hrs; assay type: functional, organism-based; parameters: dose 30 mg/kg
How it was run: (§2)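 Male albino CF#1 mice (18–25.5 g), compound suspended in 0.5% methylcellulose, given ip 0.5 h or 4 h before test. Eyes treated with 0.5% tetracaine HCl in saline; corneal-type MES at 60 Hz, 50 mA for 0.2 s; protection scored as animals protected/tested.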

Mus musculus [3] = assay: Anticonvulsant activity in CF1 mouse assessed as inhibition of maximal electroshock-induced seizures at 100 mg/kg, ip after 0.5 hrs; assay type: functional, organism-based; parameters: dose 100 mg/kg; how it was run: as §2
Mus musculus [4] = assay: Anticonvulsant activity in CF1 mouse assessed as inhibition of maximal electroshock-induced seizures at 300 mg/kg, ip after 0.5 hrs; assay type: functional, organism-based; parameters: dose 300 mg/kg; how it was run: as §2
Mus musculus [5] = assay: Anticonvulsant activity in CF1 mouse assessed as inhibition of maximal electroshock-induced seizures at 30 mg/kg, ip after 4 hrs; assay type: functional, organism-based; parameters: dose 30 mg/kg; how it was run: as §2
Mus musculus [6] = assay: Anticonvulsant activity in CF1 mouse assessed as inhibition of maximal electroshock-induced seizures at 300 mg/kg, ip after 4 hrs; assay type: functional, organism-based; parameters: dose 300 mg/kg; how it was run: as §2
Mus musculus [7] = assay: Neurotoxicity in CF1 mouse at 30 mg/kg, ip after 0.5 hrs by rotarod test; assay type: toxicity, organism-based; parameters: dose 30 mg/kg, route intraperitoneal; conditions: in vivo
How it was run: (§3)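 Male albino CF#1 mice (18–25.5 g) dosed ip with compound suspended in 0.5% methylcellulose, 0.5 h or 4 h before testing; neurotoxicity assessed by rotarod, scored as number toxic/number tested.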

Mus musculus [8] = assay: Neurotoxicity in CF1 mouse at 100 mg/kg, ip after 0.5 hrs by rotarod test; assay type: toxicity, organism-based; parameters: dose 100 mg/kg, route intraperitoneal; conditions: in vivo; how it was run: as §3
Mus musculus [9] = assay: Neurotoxicity in CF1 mouse assessed as ability to grasp rotarod at 300 mg/kg, ip after 0.5 hrs by rotarod test; assay type: toxicity, organism-based; parameters: dose 300 mg/kg, route intraperitoneal; conditions: in vivo; how it was run: as §3
Mus musculus [10] = assay: Neurotoxicity in CF1 mouse assessed as muscle spasms at 300 mg/kg, ip after 0.5 hrs by rotarod test; assay type: toxicity, organism-based, Muscle tissue; parameters: dose 300 mg/kg, route intraperitoneal; conditions: in vivo
Mus musculus [11] = assay: Neurotoxicity in CF1 mouse at 30 mg/kg, ip after 4 hrs by rotarod test; assay type: toxicity, organism-based; parameters: dose 30 mg/kg, route intraperitoneal; conditions: in vivo; how it was run: as §3
Mus musculus [12] = assay: Neurotoxicity in CF1 mouse at 100 mg/kg, ip after 4 hrs by rotarod test; assay type: toxicity, organism-based; parameters: dose 100 mg/kg, route intraperitoneal; conditions: in vivo; how it was run: as §3
Mus musculus [13] = assay: Neurotoxicity in CF1 mouse assessed as ability to grasp rotarod at 300 mg/kg, ip after 4 hrs by rotarod test; assay type: toxicity, organism-based; parameters: dose 300 mg/kg, route intraperitoneal; conditions: in vivo
How it was run: (§4)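 Male albino CF#1 mice (18–25.5 g), free access to food and water except during testing, under NINDS Anticonvulsant Screening Program procedures. Compounds were suspended in 0.5% methylcellulose and given ip. Neurotoxicity was scored by rotarod 0.5 h and 4 h after dosing, at screening doses of 30, 100 or 300 mg/kg. Results are reported as affected/tested animals.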

Mus musculus [14] = assay: Neurotoxicity in CF1 mouse assessed as muscle spasms at 300 mg/kg, ip after 4 hrs by rotarod test; assay type: toxicity, organism-based, Muscle tissue; parameters: dose 300 mg/kg, route intraperitoneal; conditions: in vivo
Rattus norvegicus [15] = assay: Anticonvulsant activity in Sprague-Dawley rat assessed as inhibition of maximal electroshock-induced seizures at 30 mg/kg, po after 0.25 hrs; assay type: functional, organism-based; parameters: dose 30 mg/kg
How it was run: (§5)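 Male albino Sprague-Dawley rats (105–130 g) given a single oral 30 mg/kg dose suspended in 0.5% methylcellulose; MES (60 Hz, 150 mA, 0.2 s, tetracaine-anesthetized eyes) at 0.25, 0.5, 1, 2 and 4 h; 4 rats per time point; scored protected/tested.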

Rattus norvegicus [16] = assay: Anticonvulsant activity in Sprague-Dawley rat assessed as inhibition of maximal electroshock-induced seizures at 30 mg/kg, po after 0.5 hrs; assay type: functional, organism-based; parameters: dose 30 mg/kg; how it was run: as §5
Rattus norvegicus [17] = assay: Anticonvulsant activity in Sprague-Dawley rat assessed as inhibition of maximal electroshock-induced seizures at 30 mg/kg, po after 4 hrs; assay type: functional, organism-based; parameters: dose 30 mg/kg; how it was run: as §5
Rattus norvegicus [18] = assay: Neurotoxicity in Sprague-Dawley rat at 30 mg/kg, po after 0.25 hrs by rotarod test; assay type: toxicity, organism-based; parameters: dose 30 mg/kg, route oral; conditions: in vivo
Rattus norvegicus [19] = assay: Neurotoxicity in Sprague-Dawley rat at 30 mg/kg, po after 0.5 hrs by rotarod test; assay type: toxicity, organism-based; parameters: dose 30 mg/kg, route oral; conditions: in vivo
Rattus norvegicus [20] = assay: Neurotoxicity in Sprague-Dawley rat at 30 mg/kg, po after 1 hr by rotarod test; assay type: toxicity, organism-based; parameters: dose 30 mg/kg, route oral; conditions: in vivo
Rattus norvegicus [21] = assay: Neurotoxicity in Sprague-Dawley rat at 30 mg/kg, po after 2 hrs by rotarod test; assay type: toxicity, organism-based; parameters: dose 30 mg/kg, route oral; conditions: in vivo
Rattus norvegicus [22] = assay: Neurotoxicity in Sprague-Dawley rat at 30 mg/kg, po after 4 hrs by rotarod test; assay type: toxicity, organism-based; parameters: dose 30 mg/kg, route oral; conditions: in vivo
Rattus norvegicus [23] = assay: Anticonvulsant activity in Sprague-Dawley rat assessed as inhibition of maximal electroshock-induced seizures at 30 mg/kg, ip after 0.5 hrs; assay type: functional, organism-based; parameters: dose 30 mg/kg
Rattus norvegicus [24] = assay: Neurotoxicity in Sprague-Dawley rat at 30 mg/kg, ip after 0.5 hrs by rotarod test; assay type: toxicity, organism-based; parameters: dose 30 mg/kg, route intraperitoneal; conditions: in vivo
Rattus norvegicus [25] = assay: Neurotoxicity in Sprague-Dawley rat at 30 mg/kg, ip after 1 hr by rotarod test; assay type: toxicity, organism-based; parameters: dose 30 mg/kg, route intraperitoneal; conditions: in vivo
Rattus norvegicus [26] = assay: Neurotoxicity in Sprague-Dawley rat at 30 mg/kg, ip after 2 hrs by rotarod test; assay type: toxicity, organism-based; parameters: dose 30 mg/kg, route intraperitoneal; conditions: in vivo
Mus musculus [27] = assay: Anticonvulsant activity in CF1 mouse assessed as inhibition of maximal electroshock-induced seizures at 100 mg/kg, ip after 4 hrs; assay type: functional, organism-based; parameters: dose 100 mg/kg; how it was run: as §2
Mus musculus [28] = assay: Neurotoxicity in CF1 mouse assessed as clonic seizures at 300 mg/kg, ip after 0.5 hrs by rotarod test; assay type: toxicity, organism-based; parameters: dose 300 mg/kg, route intraperitoneal; conditions: in vivo
Rattus norvegicus [29] = assay: Anticonvulsant activity in Sprague-Dawley rat assessed as inhibition of maximal electroshock-induced seizures at 30 mg/kg, po after 1 hr; assay type: functional, organism-based; parameters: dose 30 mg/kg; how it was run: as §5
Mus musculus [30] = assay: Neurotoxicity in CF1 mouse assessed as mortality at 300 mg/kg, ip after 0.5 hrs by rotarod test; assay type: toxicity, organism-based; parameters: dose 300 mg/kg, route intraperitoneal; conditions: in vivo; how it was run: as §4
Mus musculus [31] = assay: Neurotoxicity in CF1 mouse at 300 mg/kg, ip after 4 hrs by rotarod test; assay type: toxicity, organism-based; parameters: dose 300 mg/kg, route intraperitoneal; conditions: in vivo; how it was run: as §3
Mus musculus [32] = assay: Anticonvulsant activity in CF1 mouse assessed as inhibition of maximal electroshock-induced […] seizures at 300 mg/kg, ip after 0.5 hrs; assay type: functional, organism-based; parameters: dose 300 mg/kg; how it was run: as §2

Row | SMILES | MIC (Staphylococcus aureus) [µg/mL] | MIC (Enterococcus faecalis) [µg/mL] | MIC (Escherichia coli) [µg/mL] | MIC (Pseudomonas aeruginosa) [µg/mL] | MIC (Pichia kudriavzevii) [µg/mL] | MIC (Candida parapsilosis) [µg/mL] | inhibition (Mus musculus [2]) | inhibition (Mus musculus [3]) | inhibition (Mus musculus [5]) | inhibition (Mus musculus [6]) | Activity (Mus musculus [7]) | Activity (Mus musculus [9]) | Activity (Mus musculus [10]) | Activity (Mus musculus [11]) | Activity (Mus musculus [12]) | Activity (Rattus norvegicus [18]) | Activity (Rattus norvegicus [19]) | Activity (Rattus norvegicus [20]) | Activity (Rattus norvegicus [21]) | Activity (Rattus norvegicus [22]) | further results
1 | CCCC(CCC)C(=O)OC(Cn1ccnc1)c1ccc2ccccc2c1 (configuration not stated) | 8 (≈ 21.9 µM) | 16 (≈ 43.9 µM) | > 1020 | > 1020 | 1020 (≈ 2810 µM) | 1020 (≈ 2810 µM) | inactive | Active | inactive | Active | Non-toxic | Toxic | Toxic | Non-toxic | Non-toxic | Non-toxic | Non-toxic | Non-toxic | Non-toxic | Non-toxic | inhibition (Rattus norvegicus [1]): Active; inhibition (Mus musculus [4]): Active; Activity (Mus musculus [8]): Non-toxic; Activity (Mus musculus [13]): Toxic; Activity (Mus musculus [14]): Toxic; inhibition (Rattus norvegicus [15]): inactive; inhibition (Rattus norvegicus [16]): inactive; inhibition (Rattus norvegicus [17]): inactive; inhibition (Rattus norvegicus [23]): Active; Activity (Rattus norvegicus [24]): Non-toxic; Activity (Rattus norvegicus [25]): Non-toxic; Activity (Rattus norvegicus [26]): Non-toxic
2 | O=C(OC(Cn1ccnc1)c1ccc2ccccc2c1)c1ccccc1 (configuration not stated) | 8 (≈ 23.4 µM) | 32 (≈ 93.5 µM) | > 1020 | > 1020 | 512 (≈ 1500 µM) | 1020 (≈ 2990 µM) | inactive | Active | inactive | inactive |  | Toxic | Toxic | Non-toxic | Non-toxic | Non-toxic | Non-toxic | Non-toxic | Non-toxic | Non-toxic | inhibition (Mus musculus [4]): Active; inhibition (Mus musculus [27]): inactive; Activity (Mus musculus [28]): Toxic; inhibition (Rattus norvegicus [16]): inactive; inhibition (Rattus norvegicus [29]): inactive; inhibition (Rattus norvegicus [17]): inactive
3 | CC(C)C(=O)OC(Cn1ccnc1)c1ccc2ccccc2c1 (configuration not stated) | 16 (≈ 51.9 µM) | 128 (≈ 415 µM) | > 1020 | > 1020 | 256 (≈ 830 µM) | 256 (≈ 830 µM) | Active | Active | inactive | Active | Non-toxic | Toxic | Toxic | Non-toxic | Non-toxic | Non-toxic | Non-toxic | Non-toxic | Non-toxic | Non-toxic | Activity (Mus musculus [30]): Toxic; Activity (Mus musculus [31]): Non-toxic; inhibition (Rattus norvegicus [15]): inactive
4 | CCCC(=O)OC(Cn1ccnc1)c1ccc2ccccc2c1 (configuration not stated) | 8 (≈ 25.9 µM) | 128 (≈ 415 µM) | > 1020 | > 1020 | 256 (≈ 830 µM) | 64 (≈ 208 µM) | inactive | Active | inactive | Active | Non-toxic | Toxic |  | Non-toxic | Non-toxic |  |  |  |  |  | inhibition (Mus musculus [27]): inactive; inhibition (Mus musculus [32]): Active; Activity (Mus musculus [31]): Non-toxic
